Experimental data as given in ChEMBL document CHEMBL1275586, “Phenotypic susceptibility to bevirimat in isolates from HIV-1-infected patients without prior exposure to bevirimat” (Antimicrob Agents Chemother, 2010).

Assays:
Format in all cases: functional, MT2
[1] = tested on: Human immunodeficiency virus 1; assay: Antiviral activity against antiretroviral-pretreated PI-resistant Human immunodeficiency virus 1 isolate 26 harboring Gag-SP1 N372S, S373P and T375N mutant gene infected in human MT-2 cells by XTT assay relative to wild-type
Summary of the method: (§1)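 Patient-derived Gag fragments were pooled as bacterial colonies to keep quasispecies diversity and ligated into the pXXLAI (HIV-1 LAI) backbone. Virus was made by transfecting 293T cells and harvesting supernatant 2 days later. MT-2 cells were infected at 37°C with an inoculum titrated to give an XTT signal-to-noise of 2.5–4.0. Cells were plated into drug dilutions, incubated 5 days at 37°C, and read by XTT absorbance (450−650 nm). EC50 was taken from percent cell death and expressed as fold change versus wild-type LAI.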

[2] = tested on: Human immunodeficiency virus 1; assay: Antiviral activity against Human immunodeficiency virus 1 isolate 2 harboring Gag-capsid A146P, S173A, V215L, E230D, N252S, L268M and A340G mutant gene and protease L10I, I15V, K20R, M36I, S37N, M46I, L63P, V82A, N83H, I84V, I85T and L90M mutant gene infected in human MT-2 cells by XTT-assay relative to wild-type
Summary of the method: (§2)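 Patient Gag-protease (SfoI-XmaI) fragments were ligated into the pXXLAI backbone, with colonies pooled to keep quasispecies. Virus came from 293T transfection, harvested at 2 days. MT-2 infection at 37°C used an input giving XTT signal-to-noise of 2.5–4.0 (≈MOI 0.001). Cells at ≈17,000/well with drug dilutions, 5 days, 37°C; XTT 1 h, A450–650. EC50 from % cell death; fold change vs wild-type LAI.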

[3] = tested on: Human immunodeficiency virus 1; assay: Antiviral activity against antiretroviral-pretreated PI-resistant Human immunodeficiency virus 1 isolate 29 harboring Gag-SP-1 T375A mutant gene infected in human MT-2 cells by XTT assay relative to wild-type; summary of the method: as §1
[4] = tested on: Human immunodeficiency virus 1; assay: Antiviral activity against Human immunodeficiency virus 1 isolate 29 harboring Gag-capsid I138M, A146P, R286K and A326S mutant gene and protease L10F, I13V, V32I, M36L, S37N, M46I, I47V, I62V, L63P, A71I, I72V and V82A mutant gene infected in human MT-2 cells by XTT-assay relative to wild-type; summary of the method: as §2
[5] = tested on: Human immunodeficiency virus 1; assay: Antiviral activity against antiretroviral-pretreated PI-resistant Human immunodeficiency virus 1 isolate 5 harboring Gag-SP1 Q369H and T375N mutant gene infected in human MT-2 cells by XTT assay relative to wild-type; summary of the method: as §1
[6] = tested on: Human immunodeficiency virus 1; assay: Antiviral activity against Human immunodeficiency virus 1 isolate 35 harboring Gag-capsid G357S mutant gene and Gag-SP1 V370A, T371Q, N372S, T375N and I376M mutant gene infected in human MT-2 cells by XTT assay relative to wild-type; summary of the method: as §2
[7] = tested on: Human immunodeficiency virus 1; assay: Antiviral activity against Human immunodeficiency virus 1 isolate 39 harboring Gag-capsid G357S and V362I mutant gene and Gag-SP-1 T375A mutant gene infected in human MT-2 cells by XTT assay relative to wild-type; summary of the method: as §2

C=C(C)[C@@H]1CC[C@]2(C(=O)O)CC[C@]3(C)[C@H](CC[C@@H]4[C@@]5(C)CC[C@H](OC(=O)CC(C)(C)C(=O)O)C(C)(C)[C@@H]5CC[C@]43C)[C@@H]12 [BEVIRIMAT]
fold change (FC) [1]: 1.3 | fold change (FC) [2]: >100 | fold change (FC) [3]: >100 | fold change (FC) [4]: >100 | fold change (FC) [5]: 2.2 | fold change (FC) [6]: >100 | fold change (FC) [7]: >100
